Measured values taken from PubChem BioAssay.
Active and inactive are the calls of the source.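 Rule for the calls, unless noted: active = viability at or below 10% of carrier control in both of two separate runs; inconclusive = viability at or below 10% in only one of the two runs; inactive = the rest.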

Assays:
[1] = reduced viability of SK-BR-3 breast cancer cells – cell-based, 24 h, human, pilot screen (AID 572); details: SK-BR-3 viability, CellTiter-Glo luminescence, at 10 µM, stronger effect = lower value;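 note: compound exposure lasted between 18 and 24 h rather than exactly 24 h; 100% = carrier-treated control wells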
[2] = HUVEC growth inhibition – cell-based, human, primary screen (AID 575;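 active = viability at or below 30% in both replicate assays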;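 note: 100% = median of untreated cell wells with 0.1% DMSO on each plate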); details: HUVEC proliferation, CellTiter-Glo luminescence, 72 h; at 10 µM; stronger effect = lower value
In short: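 Material: primary human umbilical vein endothelial cells / Schedule: 72 h exposure, 37 °C, 5% CO2, 30 min RT equilibration / Signal: ATP-based CellTiter-Glo luminescent read / Read-out basis: percent of median DMSO-control luminescence / Control set: 32 DMSO-only cell-control wells (high), 32 MePR drug-control wells (low) per plate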

[3] = H69AR cell proliferation blockers – human, duplicate replicates, primary screen (AID 580;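 active = viability at or under a set limit in both replicates, limit being median viability minus 3 SD, cut at about 48% in these data, passing the limit was not always enough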;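 note: 100% = mean luminescence of untreated wells and 0% = no signal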); details: H69AR lung tumor cells viability, ATP luminescence, 72 h; at 10 µM; stronger effect = lower value
[4] = MRP1 drug-resistance reversers in H69AR cells – cell-based, doxorubicin co-treatment, pilot screen (AID 601;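 active = viability loss from added drug above about 55%, and viability with drug at most 40%, in both replicates, limit read from the data, passing the limit was not always enough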); details: CellTiter-Glo, 72 h, at 10 µM; for differential viability (reversal): stronger effect = higher value
[5] = yeast transport mutant growth inhibition pilot in 384-well plates, post-Golgi transport modulator project (AID 636; in the data active = inhibition above about 31%); details: absorbance 615 nm, about 18 h, stronger effect = higher value
[6] = growth suppression of yeast trafficking mutant, preliminary HTS, modulators of trafficking downstream of Golgi apparatus project, 1536-format plate, OD 615 nm (AID 637; in the data active = inhibition above about 30%); details: yeast transport mutant growth, absorbance 615 nm, 18 h; stronger effect = higher value
[7] = H69AR cells + 2 uM doxorubicin, measured here: viability with 2 uM doxorubicin, stronger effect = lower value
[8] = H69AR cells, compound alone cytotoxicity

Row | Compound | viability [1] | viability [2] | viability [3] | differential viability (reversal) ([4]; H69AR cells + 2 uM doxorubicin) | viability [4, 7] [%] | viability [4, 8] [%] | inhibition [5] | inhibition [6]
1 | Cn1c(-c2ccccc2)cnc1SCc1nc2ccccc2c(=O)[nH]1 | 107% (inactive) | 105% (inactive) | 101% (inactive) | 18.1% (inactive) | 82.5 | 101 | -2.53% (inactive) | 4.18% (inactive)
2 | CCCc1cc(=O)[nH]c(=S)[nH]1 | 101% (inactive) | 97% (inactive) | 84% (inactive) | 2.76% (inactive) | 81.2 | 84 | 0.78% (inactive) | 0.17% (inactive)
3 | COC(=O)c1ccccc1NC(=O)c1cnc2sccn2c1=O | 110% (inactive) | 87.9% (inactive) | 104% (inactive) | 8.43% (inactive) | 95.5 | 104 | -3.6% (inactive) | -0.91% (inactive)
4 | Cc1ccc(S(=O)(=O)N2CCN(C(=O)CSc3nc4ccccc4c(=O)[nH]3)CC2)c(C)c1 | 99% (inactive) | 77.4% (inactive) | 85.1% (inactive) | 16.8% (inactive) | 68.2 | 85.1 | -6.53% (inactive) | -3.64% (inactive)
5 | O=S1(=O)CCN2C(=N1)SC1=C2CCN(Cc2ccccc2)C1 | 106% (inactive) | 96.7% (inactive) | 89% (inactive) | -1.18% (inactive) | 90.2 | 89 | -9.04% (inactive) | 3.09% (inactive)
6 | O=C(Nc1ccccc1Cl)c1c(F)c(F)c(F)c(F)c1F | 106% (inactive) | 106% (inactive) | 90.2% (inactive) | -7.56% (inactive) | 97.8 | 90.2 | 3.15% (inactive) | 7.09% (inactive)
7 | CC(COc1ccccc1)N(CCCl)Cc1ccccc1 (centres undefined) | 107% (inactive) | 78.2% (inactive) | 56.1% (inactive) | 9.34% (inactive) | 46.7 | 56.1 | -0.65% (inactive) | -3.33% (inactive)
8 | O=C(Nc1ccc(NC(=O)C2CC2)cn1)c1ccccc1Cl | 101% (inactive) | 98.7% (inactive) | 98.5% (inactive) | 7.09% (inactive) | 91.4 | 98.5 | -2.13% (inactive) | -2.91% (inactive)
9 | O=C(c1cccnc1)N1CCN(C(=O)c2ccccc2F)CC1 | 97% (inactive) | 98.5% (inactive) | 97.2% (inactive) | 11.5% (inactive) | 85.7 | 97.2 | -4% (inactive) | -5.09% (inactive)
10 | O=C(O)c1cccc(NC(=O)C23CC4CC(C2)CC(n2cnc(Cl)n2)(C4)C3)c1 | 122% (inactive) | 105% (inactive) | 96.9% (inactive) | 5.78% (inactive) | 91.1 | 96.9 | -1.95% (inactive) | 0.98% (inactive)
11 | CN(C)CCN(Cc1ccccc1)c1ccccn1 | 100% (inactive) | 89.1% (inactive) | 101% (inactive) | 8.55% (inactive) | 92.7 | 101 | 3.38% (inactive) | -0.67% (inactive)
12 | Cc1cc(NS(=O)(=O)c2ccc(NC(=O)COc3ccc(Cl)cc3)cc2)no1 | 100% (inactive) | 107% (inactive) | 84.1% (inactive) | -1.13% (inactive) | 85.2 | 84.1 | -9.32% (inactive) | -5.27% (inactive)
13 | Cc1c(Cl)cccc1NC(=O)CCN1CCCCCC1 | 116% (inactive) | 103% (inactive) | 88.3% (inactive) | 2.1% (inactive) | 86.2 | 88.3 | -6.85% (inactive) | 5.64% (inactive)
14 | CCOc1nc(-c2ccccc2)ccc1-c1noc(-c2ccc(OC)c(OC)c2)n1 | 68% (inactive) | 85.1% (inactive) | 67.1% (inactive) | -4.04% (inactive) | 71.2 | 67.1 | -1.43% (inactive) | -4.43% (inactive)
15 | CC(Sc1nnnn1C)C(=O)Nc1ccc(Oc2ccccc2)cc1 (centres undefined) | 92% (inactive) | 87.8% (inactive) | 97.8% (inactive) | 11% (inactive) | 86.8 | 97.8 | -7.53% (inactive) | 0.97% (inactive)
16 | O=C(Nc1ncnc2sc3c(c12)CCC3)c1ccco1 | 81% (inactive) | 94% (inactive) | 80.1% (inactive) | -2.91% (inactive) | 83 | 80.1 | -4.73% (inactive) | 0.55% (inactive)
17 | COc1ccc(CNCC(=O)Nc2cc(C)nn2-c2nc(C)cc(C)n2)cc1OC | 98% (inactive) | 51.1% (inactive) | 11.9% (active) | -58.3% (inactive) | 70.1 | 11.9 | -2.99% (inactive) | 1.15% (inactive)
18 | CCOC(=O)C1CN(S(=O)(=O)c2ccc(C)cc2)CCN1S(=O)(=O)c1ccc(C)cc1 (centres undefined) | 100% (inactive) | 101% (inactive) | 84.5% (inactive) | -16.3% (inactive) | 101 | 84.5 | -2.6% (inactive) | -1.8% (inactive)
